According to ChEMBL document CHEMBL2396654, “Discovery, synthetic methodology, and biological evaluation for antiphotoaging activity of bicyclic[1,2,3]triazoles: in vitro and in vivo studies” (2013):
Calls of active or inactive are those of the source. No cut-off for these calls is given here.

Tests used:
[1] = Antiphotoaging activity in HDF assessed as protection against 6 J/cm'2 UVA-induced reduction of cell survival at 5 uM treated 4 hrs before UVA irradiation measured after 24 hrs by MTT assay relative to control; format: functional; details: Homo sapiens, light or radiation study, read-out: Survival
In short: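 Normal human dermal fibroblasts (passages 5–10) seeded at 10 000 cells/well, grown overnight, exposed to compound at 5 μM for 4 h, then rinsed and irradiated in PBS with 6 J/cm2 UVA (365 nm lamp, 4.762 mW/cm2), after which medium was restored. After 24 h, MTT added for 2 h at 37 °C; formazan dissolved in DMSO, OD 540 nm. Reported as mean ± SD; three independent experiments, triplicate.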

HDF [2] = assay: Antiphotoaging activity in HDF assessed as protection against 6 J/cm'2 UVA-induced reduction of procollagen 1 type 1 mRNA expression treated 4 hrs before UVA irradiation by quantitative RT-PCR analysis; format: functional; details: Homo sapiens
In short: (§1)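 Fibroblasts treated with compound alone, UVA alone, or both. Total RNA extracted with Trizol; 2 μg reverse-transcribed. SYBR Green real-time qPCR with 0.3 μM each primer and 100 ng cDNA. GAPDH listed among the amplified genes.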

HDF [3] = assay: Antiphotoaging activity in HDF assessed as protection against 6 J/cm'2 UVA-induced reduction of elastin mRNA expression treated 4 hrs before UVA irradiation by quantitative RT-PCR analysis; format: functional; details: Homo sapiens; in short: as §1
HDF [4] = assay: Antiphotoaging activity in HDF assessed as reduction of 6 J/cm'2 UVA-induced senescence-associated-beta-gal positive cells treated 4 hrs before UVA irradiation using 5-bromo-4-chloro-3-indoyl-beta-galactoside staining by microscopic analysis; format: functional; details: Homo sapiens
HDF [5] = assay: Effect on senescence-associated-beta-gal expression in HDF using 5-bromo-4-chloro-3-indoyl-beta-galactoside staining by microscopic analysis; format: functional; details: Homo sapiens
HDF [6] = assay: Effect on ROS production in HDF at 5 uM after 4 hrs using DCFH-DA staining by flow cytometry; format: functional; details: Homo sapiens
In short: (§2)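 Fibroblasts treated 4 h at 5 μM or at various concentrations, then exposed to 6 J/cm2 UVA in PBS (365 nm peak) or sham-irradiated. Loaded with DCFH-DA 10 μM for 30 min at 37 °C. DCF fluorescence read by flow cytometry on FL-1. Three independent experiments.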

HDF [7] = assay: Antiphotoaging activity in HDF assessed as protection against 6 J/cm'2 UVA-induced reduction of COL1alpha1 mRNA expression treated 4 hrs before UVA irradiation by quantitative RT-PCR analysis; format: functional; details: Homo sapiens; in short: as §1
HDF [8] = assay: Effect on COL1alpha1 mRNA expression in HDF by quantitative RT-PCR analysis; format: functional; details: Homo sapiens; in short: as §1
HDF [9] = assay: Effect on mitochondrial membrane potential in HDF at 5 uM after 4 hrs using DiOC6 staining by flow cytometry; format: functional; details: Homo sapiens
In short: (§3)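 Normal fibroblasts (passages 5–10) pretreated 4 h at 5 μM or at various concentrations, then 6 J/cm2 UVA given in PBS (365 nm lamp, 4.762 mW/cm2) or sham-irradiated. Cells trypsinized, pelleted, stained with DiOC6 30 min at room temperature, washed, resuspended in PBS. Read at once by flow cytometry, FL-1 530/30 nm. Three independent experiments.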

HDF [10] = assay: Antiphotoaging activity in HDF assessed as protection against 6 J/cm'2 UVA-induced reduction of ATP level at 5 uM treated 4 hrs before UVA irradiation by bioluminescent assay; format: functional; details: Homo sapiens
In short: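 Fibroblasts exposed 4 h to compound at 5 μM, then irradiated with 6 J/cm2 UVA in PBS. Cells lysed at once and debris spun off. Supernatant ATP measured by luciferin–luciferase bioluminescence. Expressed as percent of unirradiated, untreated control. Three independent experiments.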

HDF [11] = assay: Antiphotoaging activity in HDF assessed as protection against 6 J/cm'2 UVA-induced reduction of cell proliferation treated 2 to 4 hrs before UVA irradiation measured after 24 hrs by MTT assay; format: functional; details: Homo sapiens
In short: (§4)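 Fibroblasts seeded at 10 000 cells/well and left overnight. Pretreated with 0, 1, 2.5 or 5 μM for 2 or 4 h, then given 6 J/cm2 UVA in PBS; medium added back. After 24 h, MTT 2 h at 37 °C, formazan dissolved in DMSO, OD read at 540 nm. Three independent experiments.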

HDF [12] = assay: Effect on procollagen 1 type 1 mRNA expression in HDF by quantitative RT-PCR analysis; format: functional; details: Homo sapiens; in short: as §1
HDF [13] = assay: Antiphotoaging activity in HDF assessed as reduction of 6 J/cm'2 UVA-induced ROS production treated 4 hrs before UVA irradiation using DCFH-DA staining by flow cytometry; format: functional; details: Homo sapiens; in short: as §2
HDF [14] = assay: Effect on elastin mRNA expression in HDF by quantitative RT-PCR analysis; format: functional; details: Homo sapiens; in short: as §1
HDF [15] = assay: Antiphotoaging activity in HDF assessed as protection against 6 J/cm'2 UVA-induced increase of MMP-1 mRNA expression treated 4 hrs before UVA irradiation by quantitative RT-PCR analysis; format: functional; details: Homo sapiens; in short: as §1
HDF [16] = assay: Effect on TIMP-1 mRNA expression in HDF by quantitative RT-PCR analysis; format: functional; details: Homo sapiens; in short: as §1
HDF [17] = assay: Antiphotoaging activity in HDF assessed as protection against 6 J/cm'2 UVA-induced reduction of cell proliferation at 1 to 5 uM measured after 24 hrs by irradiation by MTT assay; format: functional; details: Homo sapiens, TDE = time-dependent effect; in short: as §4
HDF [18] = assay: Antiphotoaging activity in HDF assessed as protection against 6 J/cm'2 UVA-induced increase of MMP-1 protein expression treated 4 hrs before UVA irradiation by Western blot analysis; format: functional; details: Homo sapiens
In short: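 Fibroblasts pretreated with 5 μM, then given 6 J/cm2 UVA. Lysed in ice-cold RIPA with protease and phosphatase inhibitors; protein measured by Bradford. Immunoblot with rabbit monoclonal anti-MMP-1, actin as loading control. HRP secondary, chemiluminescence detection, densitometry. Three independent experiments.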

HDF [19] = assay: Antiphotoaging activity in HDF assessed as protection against 6 J/cm'2 UVA-induced reduction of TIMP-1 mRNA expression treated 4 hrs before UVA irradiation by quantitative RT-PCR analysis; format: functional; details: Homo sapiens; in short: as §1
HDF [20] = assay: Effect on fibronectin mRNA expression in HDF by quantitative RT-PCR analysis; format: functional; details: Homo sapiens; in short: as §1
HDF [21] = assay: Antiphotoaging activity in HDF assessed as protection against 6 J/cm'2 UVA-induced reduction of fibronectin mRNA expression treated 4 hrs before UVA irradiation by quantitative RT-PCR analysis; format: functional; details: Homo sapiens; in short: as §1
Mus musculus = species: Mus musculus; assay: Antiphotoaging activity in ICR mouse assessed as reduction of 3 J/cm'2 UVA-induced epidermal hypertrophy at 0.5 gram per square in dorsal skin immediately after UVA irradiation 3 times a week for up to 12 weeks; format: functional, organism-based
In short: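 Female ICR mice, six weeks old, n = 4 per group, dorsal skin shaved. Given 3 J/cm2 UVA (4.762 mW/cm2), then 0.1% emulsion (Tefose 63 base) applied topically at 0.5 g per square right after irradiation. Done three times weekly for up to 12 weeks (total 108 J/cm2). Skin taken after final irradiation for histology.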

HDF [22] = assay: Antiphotoaging activity in HDF assessed as increase of 6 J/cm'2 UVA-induced mitochondrial membrane potential treated 4 hrs before UVA irradiation using DiOC6 staining by flow cytometry; format: functional; details: Homo sapiens; in short: as §3
HDF [23] = assay: Effect on MMP-1 mRNA expression in HDF by quantitative RT-PCR analysis; format: functional; details: Homo sapiens; in short: as §1

**Q.** With COc1cccc(C#Cc2nnn3c2CCCC3)c1 as the compound, how does the viability at 5 µM [1] read?
**A.** 61.9%

**Q.** For O=[N+]([O-])c1ccc(C#Cc2nnn3c2CCC3)cc1, which viability at 5 µM [1] is on record?
**A.** 84.1%

**Q.** Which viability at 5 µM [1] does the source give for CCc1ccc(C#Cc2nnn3c2CCCC3)cc1 here?
**A.** 55.7%

**Q.** For Nc1ccccc1-c1nnn2c1CCCC2, which viability at 5 µM [1] is on record?
**A.** 61%

**Q.** With COc1ccc(-c2nnn3c2CCC3)cc1 as the compound, how does the viability at 5 µM [1] read?
**A.** 70.3%

**Q.** For COc1ccc(C#Cc2nnn3c2CCC3)cc1, which viability at 5 µM [1] is on record?
**A.** 73.2%

**Q.** Which viability at 5 µM [1] does the source give for C(#Cc1nnn2c1CCCC2)c1ccccc1 here?
**A.** 68.7%

**Q.** What does the source list for COc1cccc(C#Cc2nnn3c2CCC3)c1?
**A.** Activity (HDF [2]): Active; Activity (HDF [3]): Active; Activity (HDF [4]): Active; Activity (HDF [5]): inactive; Activity (HDF [6]): inactive; Activity (HDF [7]): Active; Activity (HDF [8]): inactive; Activity (HDF [9]): inactive; Activity (HDF [10]): Active; Activity (HDF [11]): Dose-dependent effect; viability at 5 µM [1]: 95.3%; Activity (HDF [12]): inactive; Activity (HDF [13]): Dose-dependent effect; Activity (HDF [14]): inactive; Activity (HDF [15]): Active; Activity (HDF [16]): inactive; Activity (HDF [17]): tde; Activity (HDF [18]): Active; Activity (HDF [19]): Active; Activity (HDF [20]): inactive; Activity (HDF [21]): Active; Activity (Mus musculus): Active; Activity (HDF [22]): Dose-dependent effect; Activity (HDF [23]): inactive

**Q.** Which viability at 5 µM [1] does the source give for O=[N+]([O-])c1cccc(C#Cc2nnn3c2CCCC3)c1 here?
**A.** 71.3%

**Q.** Which viability at 5 µM [1] does the source give for c1ccc(-c2nnn3c2CCCC3)cc1 here?
**A.** 57%

**Q.** Which viability at 5 µM [1] does the source give for O=[N+]([O-])c1cccc(C#Cc2nnn3c2CCC3)c1 here?
**A.** 88.2%

**Q.** Which viability at 5 µM [1] does the source give for CCc1ccc(C#Cc2nnn3c2CCC3)cc1 here?
**A.** 80.7%

**Q.** For COc1cccc(-c2nnn3c2CCCC3)c1, which viability at 5 µM [1] is on record?
**A.** 63.7%

**Q.** With COc1ccc(-c2nnn3c2CCCC3)cc1 as the compound, how does the viability at 5 µM [1] read?
**A.** 54%

**Q.** Which viability at 5 µM [1] does the source give for Fc1ccccc1C#Cc1nnn2c1CCC2 here?
**A.** 75.2%

**Q.** With COc1ccc(C#Cc2nnn3c2CCCC3)cc1 as the compound, how does the viability at 5 µM [1] read?
**A.** 73%

**Q.** With O=[N+]([O-])c1ccc(-c2nnn3c2CCCC3)cc1 as the compound, how does the viability at 5 µM [1] read?
**A.** 52%

**Q.** With C(#Cc1nnn2c1CCC2)c1ccccc1 as the compound, how does the viability at 5 µM [1] read?
**A.** 62.7%

**Q.** With c1ccc(-c2nnn3c2CCC3)cc1 as the compound, how does the viability at 5 µM [1] read?
**A.** 61.1%

**Q.** With Fc1ccccc1C#Cc1nnn2c1CCCC2 as the compound, how does the viability at 5 µM [1] read?
**A.** 78.9%

**Q.** With COc1cccc(-c2nnn3c2CCC3)c1 as the compound, how does the viability at 5 µM [1] read?
**A.** 58%

**Q.** Which viability at 5 µM [1] does the source give for O=[N+]([O-])c1cccc(-c2nnn3c2CCCC3)c1 here?
**A.** 62%

**Q.** For O=[N+]([O-])c1ccc(-c2nnn3c2CCC3)cc1, which viability at 5 µM [1] is on record?
**A.** 70%

**Q.** For O=[N+]([O-])c1cccc(-c2nnn3c2CCC3)c1, which viability at 5 µM [1] is on record?
**A.** 52.8%

**Q.** For Nc1ccccc1C#Cc1nnn2c1CCC2, which viability at 5 µM [1] is on record?
**A.** 71.2%
